Laboratory results taken from ChEMBL document CHEMBL1133527, “Exploring the structural basis of neurotoxicity in C(17)-polyacetylenes isolated from water hemlock” (J Med Chem, 2000).

Columns and labels:
[1] = target: GABA-A receptor; anion channel; assay: Tested for inhibition of specific binding of [3H]-EBOB to GABA-Gated Chloride channels of Gamma-aminobutyric acid A receptor in rat brain cortex (Potency expressed as IC50); type: tissue-based
Summary of the method: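 Washed cortical membranes from SD rats (7 weeks), prepared in 50 mM Tris-HCl pH 7.4 and stored at -80 °C, equivalent to 5 mg tissue, incubated with 3 nM [3H]EBOB and test agent at 25 °C for 1 h. Bound ligand collected by filtration on polyethylenimine-treated GF/B filters and counted by scintillation. IC50 from dose-response curves run in duplicate.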

Mus musculus = assay: Acute toxicity against mice after ip administration; type: organism-based; conditions: in vivo

SMILES | IC50 [1] | LD50 (Mus musculus)
CCCCCC(=O)/C=C/C=C/C#CC#CCCCO | > 10 µM | > 25.8 mg kg-1 i.p.
CCCCCC/C=C/C=C/C#CC#CCCCO | > 10 µM | > 37.8 mg kg-1 i.p.
CCC[C@@H](O)/C=C/C=C/C=C/C#CC#CCCC(=O)O | 0.3 µM | 0.76 mg kg-1 i.p.
CCC[C@@H](O)/C=C/C=C/C=C/C#CC#CCCC(=O)OC | 0.42 µM | 1.6 mg kg-1 i.p.
CCCCCCC[C@H](O)/C=C/C#CC#CCCCO | 7.87 µM | > 105 mg kg-1 i.p.
CCC[C@H](/C=C/C=C/C=C/C#CC#CCCCO)OC(C)=O | > 10 µM | 2.8 mg kg-1 i.p.
CCCCNC(=O)CCC#CC#C/C=C/C=C/C=C/[C@H](O)CCC | > 10 µM | 4.9 mg kg-1 i.p.
CCCCCC(O)/C=C/C=C/C#CC#CCCCO (stereo not given) |  | 7.7 mg kg-1 i.p.
CCCCC[C@H](O)/C=C/C=C/C#CCCCO | > 10 µM | > 70.8 mg kg-1 i.p.
CCC[C@@H](O)/C=C/C=C/C=C/C#CC#CCCC(N)=O | 1.56 µM | 1.1 mg kg-1 i.p.
CCC[C@H](/C=C/C=C/C=C/C#CC#CCCCOC)OC | > 10 µM | > 57.2 mg kg-1 i.p.
CCCCCCC/C=C\C(=O)C#CC#CCCCO | > 10 µM | > 26 mg kg-1 i.p.
CCC[C@@H](O)/C=C/C=C/C=C/C#CC#CCCC=O | 2.22 µM | 4.9 mg kg-1 i.p.
CCCCCCC/C=C\CC#CC#CCCCO | > 10 µM | > 24.6 mg kg-1 i.p.
CCC[C@@H](O)/C=C/C=C/C=C/C#CC#CCCCOC(C)=O | 1.1 µM | 1.9 mg kg-1 i.p.
CCCC(=O)CC/C=C/C=C/C#CC#CCCCO | 3.64 µM | 1.1 mg kg-1 i.p.
CCCC#CC#C/C=C/C=C/[C@@H](O)CCCCC | > 10 µM | > 97.6 mg kg-1 i.p.
CCC[C@@H](O)/C=C/C=C/C=C/C#CC#CCCCOC | 6.79 µM | 10.6 mg kg-1 i.p.
CCCC(=O)/C=C/C=C/C=C/C#CC#CCCCO | 3.05 µM | 7.6 mg kg-1 i.p.
CCCCC[C@H](O)/C=C/C=C/C#CC#CCCCO | 1.15 µM | 9.5 mg kg-1 i.p.
CCC[C@H](/C=C/C=C/C=C/C#CC#CCCCOC(C)=O)OC(C)=O | > 10 µM | 15.7 mg kg-1 i.p.
CCCCCCC/C=C\[C@H](O)C#CC#CCCCO | 6.01 µM | > 393 mg kg-1 i.p.
CCCC(O)/C=C/C=C/C=C/C#CC#CCCCO (stereo not given) | 2.01 µM | 38.6 mg kg-1 i.p.
CCC[C@@H](O)/C=C/C=C/C=C/C#CC#CCCCO [CICUTOXIN] | 0.54 µM | 2.8 mg kg-1 i.p.
C=C[C@@H](O)C#CC#C[C@@H](O)/C=C\CCCCCCC [FALCARINDIOL] | > 10 µM | > 200 mg kg-1 i.p.
C=C(C)[C@@H]1[C@H]2OC(=O)[C@@H]1[C@]1(O)C[C@H]3OC34C(=O)O[C@H]2[C@@]41C.CC(C)(O)[C@@H]1[C@H]2OC(=O)[C@@H]1[C@]1(O)C[C@H]3OC34C(=O)O[C@H]2[C@@]41C (stereo not given in full) [PICROTOXIN] | 1.31 µM | 
